pEC50: −log10 of the molar value. The source made the active and inactive calls. The calls are words filed in the database; no cut-off is given here.
Key:
[1] = Antioxidant activity assessed as inhibition of H2O2-induced ROS production by DCFH assay; format: functional
Procedure, shortened: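 DCFH oxidation assay: H2O2 (0.5 mM) was incubated with DCFH with or without the test agent, and the DCF formed was read fluorometrically. Free His and Trolox served as controls.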

[2] = Induction of self-assembly of the compound in DMSO at 1 uM by fluorescence spectroscopic analysis; format: physicochemical
Procedure, shortened: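 Self-assembly of NBD-labelled peptide (1 μM) in 1:1 DMSO/MES (25 mM, pH 6.6) was followed as fluorescence decrease over time.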

[3] = Cellular uptake in intracellular vesicle of rat L6 cells at 10 uM after 4 hrs by WGA/Hoechst staining-based confocal fluorescent microscopic analysis; format: ADME, cell-based; conditions: l6, 4 h
Procedure, shortened: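 Live L6 myotubes on glass-bottom dishes were given NBD-labelled peptide (10 μM) for 4 h in medium with 1% FBS, then washed. Nuclei were stained with Hoechst and membranes with Alexa Fluor-WGA. Imaging was by confocal microscopy at 37 °C.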

L6 [4] = test: Effect on human myc epitope-tagged total GLUT1 level overexpressed in rat L6 cells at 2 mM after 30 mins by Western blotting analysis; format: functional, cell-based
Procedure, shortened: (§1)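 Whole-cell lysates of GLUT1myc- or GLUT4myc-overexpressing L6 myotubes were made after the same treatments as in the surface assay. Western blots were run for total transporter content.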

L6 [5] = test: Antihyperglycemic activity in rat L6 cells assessed as increase in [3H]dGlc uptake at 25 uM after 30 mins by liquid scintillation counting analysis; format: functional, cell-based
L6 [6] = test: Antihyperglycemic activity in rat L6 cells assessed as increase in [3H]dGlc uptake at 2 mM after 30 mins by liquid scintillation counting analysis; format: functional, cell-based
Procedure, shortened: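 Differentiated L6 myotubes were preincubated 24 h in αMEM with 2% FCS and 5.5 or 23.5 mM D-glucose, then switched to FCS-free medium with 0.5% BSA 4 h before the assay. Peptide was given for 12 h or ALA for 30 min, vehicle 0.1% DMSO. After PBS rinses, cells took up 0.1 mM dGlc plus [3H]dGlc (1.3 μCi mL−1) for 5 min at room temperature. Cells were lysed in 0.1% SDS and counted by scintillation. Uptake is expressed as % of the DMSO basal rate.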

L6 [7] = test: Effect on total GLUT1 level in rat L6 cells at 2 mM after 30 mins by Western blotting analysis; format: functional, cell-based
L6 [8] = test: Antiapoptotic activity in rat L6 cells assessed as suppression of 23.5 mM D-glucose-induced JNK-54 phosphorylation at 2 mM after 30 mins by Western blot analysis; format: functional, cell-based
L6 [9] = test: Effect on human myc epitope-tagged total GLUT4 level overexpressed in rat L6 cells at 2 mM after 30 mins by Western blotting analysis; format: functional, cell-based; procedure, shortened: as §1
L6 [10] = test: Antioxidant activity in rat L6 cells assessed as trolox equivalents of ABTS free radical scavenging activity at 2 mM after 2 hrs by ELISA reader analysis in presence of 23.5 mM D-glucose; format: functional, cell-based
Procedure, shortened: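 L6 myotubes in αMEM with 2% FCS and 5.5 or 23.5 mM glucose were treated with peptide (25 μM, 12 h) or ALA (2 mM, 2 h), vehicle 0.1% DMSO. Cells were lysed (Tris pH 7.5, NaCl, NP-40) through three freeze-thaw cycles and centrifuged. Lysates were assayed for metmyoglobin/H2O2-driven ABTS•+ formation. Results are Trolox equivalents per mg protein from a Trolox standard curve, with protein by Bradford.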

L6 [11] = test: Antiapoptotic activity in rat L6 cells assessed as suppression of 23.5 mM D-glucose-induced JNK-46 phosphorylation at 2 mM after 30 mins by Western blot analysis; format: functional, cell-based
L6 [12] = test: Effect on total GLUT4 level in rat L6 cells at 2 mM after 30 mins by Western blotting analysis; format: functional, cell-based
[13] = molecular target: T1, Solute carrier family 2, facilitated glucose transporter member 1 (Homo sapiens) (UniProt P11166); test: Induction of human myc epitope-tagged GLUT1 translocation to plasma membrane overexpressed in rat L6 cells at 2 mM after 30 mins by immunocolorimetric analysis in presence of 23.5 mM D-glucose; format: cell-based
T1 sequence (whole entry): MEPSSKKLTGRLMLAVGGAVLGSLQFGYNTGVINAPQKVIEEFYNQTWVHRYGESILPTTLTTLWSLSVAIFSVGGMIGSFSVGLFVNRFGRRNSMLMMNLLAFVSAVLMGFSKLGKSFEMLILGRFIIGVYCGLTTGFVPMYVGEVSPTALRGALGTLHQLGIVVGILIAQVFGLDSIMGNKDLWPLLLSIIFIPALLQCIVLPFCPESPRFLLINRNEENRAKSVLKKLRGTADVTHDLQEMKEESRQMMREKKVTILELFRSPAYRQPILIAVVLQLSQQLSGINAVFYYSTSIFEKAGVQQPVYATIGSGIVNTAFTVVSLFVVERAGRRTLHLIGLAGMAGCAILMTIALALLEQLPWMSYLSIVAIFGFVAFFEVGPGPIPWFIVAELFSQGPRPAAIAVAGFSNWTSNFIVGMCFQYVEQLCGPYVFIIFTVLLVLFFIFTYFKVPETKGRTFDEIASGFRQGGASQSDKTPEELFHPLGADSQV
Procedure, shortened: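 L6 myotubes overexpressing GLUT1myc or GLUT4myc were held 9 h in serum-free αMEM with 0.5% BSA and 23.5 mM glucose. They received peptide (25 μM) or 0.1% DMSO over the last 8 h, and insulin (100 nM) or ALA (2 mM) over the last 30 min. Live cells were labelled with anti-c-Myc (1:200) and fixed in 3% formaldehyde. HRP anti-rabbit IgG (1:2000) and OPD were added, and absorbance was read at 492 nm.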

L6 [14] = test: Cytoprotective activity in rat L6 cells assessed as increase in glucose oxidase-reduced cell survival at 2 mM incubated for 30 mins prior to glucose oxidase challenge measured after 5 hrs by MTT assay in presence of 23.5 mM D-glucose; format: functional, cell-based
Procedure, shortened: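 L6 myotubes were kept 7 days in 23.5 mM glucose. They were pretreated with peptide (25 μM, 12 h) or ALA (2 mM, 30 min), vehicle 0.1% DMSO, at 37 °C. Glucose oxidase (50 mU mL−1) was then added for 5 h to generate H2O2. Viability was read by MTT.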

| SMILES | pEC50 [1] | Activity [2] | Drug uptake [3] | Activity (L6 [4]) | Activity (L6 [5]) | Activity (L6 [6]) | Activity (L6 [7]) | Activity (L6 [8]) | Activity (L6 [9]) | Activity (L6 [10]) | Activity (L6 [11]) | Activity (L6 [12]) | Activity [13] | Activity (L6 [14]) |
| --- | --- | --- | --- | --- | --- | --- | --- | --- | --- | --- | --- | --- | --- | --- |
| O=C1N[C@H](CCCCNc2ccc([N+](=O)[O-])c3nonc23)C(=O)N[C@@H](Cc2c[nH]cn2)C(=O)N[C@H](Cc2c[nH]c3ccccc23)C(=O)N[C@@H](Cc2c[nH]c3ccccc23)C(=O)N[C@H](Cc2c[nH]cn2)C(=O)N[C@@H](Cc2c[nH]cn2)C(=O)N[C@H](Cc2c[nH]cn2)C(=O)N[C@H]1Cc1c[nH]cn1 | 6.52 | Active | Active |  |  |  |  |  |  |  |  |  |  |  |
| Cc1c(C)c2c(c(C)c1O)CCC(C)(C(=O)O)O2 (stereo not given) [TROLOX] | 6.46 |  |  |  |  |  |  |  |  |  |  |  |  |  |
| O=C(O)CCCCC1CCSS1 (stereo not given) |  |  |  | inactive | inactive | Active | inactive | Active | inactive | Active | Active | inactive | Active | Active |

From ChEMBL document CHEMBL2439985, “Multifunctional cyclic D,L-α-peptide architectures stimulate non-insulin dependent glucose uptake in skeletal muscle cells and protect them against oxidative stress” (J Med Chem, 2013)
